This is a sample that favours compounds with a hit; in the whole collection about 4.5% have one here.
RGS4 pot: RGS4 potentiation or activation. B-score at 10 µM. 310,000 tested, 0.92% active. HEK293 M3R/inducible RGS4, carbachol calcium flux Fluo4; hits give low values;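 active = B-score of the integrated calcium signal more than 4 SD below the library mean, with starting fluorescence not abnormally high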;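 note: negative B-score means reduced calcium response which marks RGS4 activation or potentiation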
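System – HEK293 FlpIn-TREx cells, stable M3R, doxycycline-inducible RGS4 · Reagent – ECmax carbachol challenge · Times – compound preincubation 20 min at room temperature before agonist · Technique – Fluo4 fluorescence kinetic imaging of calcium · Measure – B score of integrated Fluo4 ratio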
RGS4 inh: human RGS4 inhibition. P49798. AID 463165. 310,000 tested, 0.45% active. HEK293 M3R/RGS4 inducible, Fluo-4 calcium flux; hits give high values; triggered by carbachol at its EC20. B-score at 10 µM;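 active = B-score, a plate-corrected calcium signal, over three deviations above library mean, with baseline fluorescence within five deviations of library mean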;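 note: RGS4 expression induced by doxycycline in cells with stable M3 receptor; B-score is computed from the integrated fluorescence ratio over baseline after carbachol; higher B-score means a larger calcium signal and so more RGS4 inhibition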
Target sequence (P49798 whole entry, looked up): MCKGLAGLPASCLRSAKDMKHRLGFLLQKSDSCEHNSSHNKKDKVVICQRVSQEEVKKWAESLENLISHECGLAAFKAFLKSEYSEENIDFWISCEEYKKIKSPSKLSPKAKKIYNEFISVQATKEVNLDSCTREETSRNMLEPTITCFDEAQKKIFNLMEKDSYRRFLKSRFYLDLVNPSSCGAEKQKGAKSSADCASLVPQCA
MrgX1 ag: human MrgX1 receptor agonism, primary screen; Q96LB2; MrgX1-HEK293 cells, Fluo-4 calcium fluorescence, agonist mode; hits give high values; AID 588627; 310,000 tested, 0.44% active; B-score at 10 µM;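 active = calcium response B-score plate-corrected fluorescence ratio at least 3 library SD, with starting fluorescence B-score inside 5 SD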
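System: HEK293 cells stably expressing human MrgX1 receptor; Dosing: test compound in the initial addition of three; Schedule: overnight plating, then 30 min 37 °C plus 30 min room-temperature dye loading; Detection: kinetic calcium dye fluorescence, Fluo-4 NW; Controls: per-plate positive and negative controls for Z′ factor.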
MrgX1 PAM: allosterically activates human MrgX1 receptor signaling; Q96LB2; MrgX1-HEK293, Fluo-4 calcium flux, FDSS; hits give high values; B-score at 10 µM; 310,000 tested, 0.63% active;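 active = plate-corrected calcium response at least 3 library SD above typical, normal starting fluorescence, not activating the receptor alone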;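 note: compound read alongside a low EC10 to EC30 dose of BAM8-22 agonist; peak minus trough fluorescence over baseline measured at the second addition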
PHOSPHO1 block: PHOSPHO1 (human) inhibition; Q8TCT1; recombinant PHOSPHO1, absorbance phosphatase assay; inhibition, % at 13.3 µM; 290,000 tested, 1.1% active; AID 1565; in the data active = inhibition above about 60%
Target sequence (Q8TCT1 whole entry, looked up): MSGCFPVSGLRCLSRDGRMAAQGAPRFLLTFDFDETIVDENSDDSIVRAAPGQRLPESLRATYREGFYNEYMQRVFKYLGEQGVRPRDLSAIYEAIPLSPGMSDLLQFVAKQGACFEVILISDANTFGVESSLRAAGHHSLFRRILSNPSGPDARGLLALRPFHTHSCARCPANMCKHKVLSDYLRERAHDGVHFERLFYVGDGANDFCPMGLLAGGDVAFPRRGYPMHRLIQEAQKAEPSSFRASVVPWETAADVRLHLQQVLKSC
MrgX1 antagonist: antagonists of human MrgX1 receptor; MRGX1-HEK293 calcium flux, Fluo-4, BAM8-22 antagonism; hits give low values; B-score at 10 µM; AID 588676; Q96LB2; 310,000 tested, 1.3% active;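 active = calcium-response B-score plate-corrected more than 3 library SD below zero, starting fluorescence within 5 deviations, no agonist response on first addition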;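 note: peak minus trough fluorescence over baseline after final BAM8-22 challenge near maximal dose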
RGS4 activ val: confirmation of RGS4 activators; shares compounds with RGS4 pot; HEK293 M3R/RGS4 inducible, carbachol calcium flux Fluo4; inhibition, % at 10 µM; 1,100 tested, 89% active; AID 602282;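 active = inhibition above 3 SD of the buffer control wells, cut at about 41% in these data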;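 note: signal is the integrated peak-minus-minimum Fluo4 fluorescence over baseline ratio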
M3R Ca counter: counter-screen for RGS4 activators: effect in non-induced cells; 1,100 tested, 82% active; AID 602283; inhibition, % at 10 µM; shares compounds with RGS4 pot; HEK293 M3R non-induced RGS4, Fluo4 calcium flux; after carbachol challenge at its EC90;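 active = inhibition exceeding 3 SD of buffer-only control wells, cut at about 26% in these data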;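 note: percent drop in integrated peak-minus-baseline over baseline Fluo4 ratio after carbachol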
Active calls of the source: *.

Results for CCCn1c2ccccc2c2nnc(SC(CC)C(=O)Nc3cc(C)on3)nc21 (stereo not drawn) ?
RGS4 pot: inactive; RGS4 inh: inactive; MrgX1 ag: inactive; MrgX1 PAM: inactive; PHOSPHO1 block: -2; MrgX1 antagonist: inactive

What do the screens show for `CCC[C@@H](NS(=O)(=O)c1ccc(C)cc1)C(=O)Oc1ccc2c3c(c(=O)oc2c1)CCC3`?
RGS4 pot: -7.6*; RGS4 inh: inactive; MrgX1 ag: inactive; MrgX1 PAM: inactive; PHOSPHO1 block: -2; MrgX1 antagonist: inactive; RGS4 activ val: 92*; M3R Ca counter: 71*

What do the screens show for `CC1(C)CNC(=O)c2sc(NC(=O)c3ccccc3Cl)nc2C1`?
RGS4 pot: inactive; RGS4 inh: inactive; MrgX1 ag: inactive; MrgX1 PAM: inactive; PHOSPHO1 block: 21; MrgX1 antagonist: inactive

How did Cc1nc(-c2ccc(S(=O)(=O)Oc3ccc(Cl)cc3Cl)s2)cs1 do in these assays?
RGS4 pot: -8.4*; RGS4 inh: inactive; MrgX1 ag: inactive; MrgX1 PAM: inactive; PHOSPHO1 block: 8; MrgX1 antagonist: inactive; RGS4 activ val: 89*; M3R Ca counter: 71*

What do the screens show for `COc1ccc(CCN2C(=O)N[C@@H](C(C)C)C2=O)cc1`?
RGS4 pot: inactive; RGS4 inh: inactive; MrgX1 ag: inactive; MrgX1 PAM: inactive; PHOSPHO1 block: 14; MrgX1 antagonist: inactive

What do the screens show for `O=C(CNC(=O)C1CCCCC1)NCc1ccco1`?
RGS4 pot: inactive; RGS4 inh: inactive; MrgX1 ag: inactive; MrgX1 PAM: inactive; PHOSPHO1 block: 23; MrgX1 antagonist: inactive

How did CC(C)(O)[C@@H]1[C@@H]2C[C@@]3(CC[C@]4(C)C(CCC5[C@@]6(C)CC[C@H](O)C(C)(C)C6CC[C@]54C)[C@@H]13)C(=O)O2 (stereo partly drawn) do in these assays?
RGS4 pot: inactive; RGS4 inh: inactive; MrgX1 ag: inactive; MrgX1 PAM: inactive; MrgX1 antagonist: inactive

What do the screens show for `Cc1nc(N2CCN(c3ccccn3)CC2)c2c(C)c(C(=O)Nc3ccc(F)cc3F)sc2n1`?
RGS4 pot: -9*; RGS4 inh: inactive; MrgX1 ag: inactive; MrgX1 PAM: inactive; PHOSPHO1 block: -17; MrgX1 antagonist: inactive; RGS4 activ val: 80*; M3R Ca counter: 27*

How did CC(C)(O)C#Cc1ccc(CN2CCCC(CO)(Cc3cccc(Cl)c3)C2)cc1 (stereo not drawn) do in these assays?
RGS4 pot: -9*; RGS4 inh: inactive; MrgX1 ag: inactive; MrgX1 PAM: inactive; PHOSPHO1 block: -6; MrgX1 antagonist: inactive; RGS4 activ val: 76*; M3R Ca counter: 31*

Results for O=C(NC1CCCC1)c1cc2nc(-c3ccccc3)cc(-c3ccccc3)n2n1 ?
RGS4 pot: -7.7*; RGS4 inh: inactive; MrgX1 ag: inactive; MrgX1 PAM: inactive; PHOSPHO1 block: -20; MrgX1 antagonist: inactive; RGS4 activ val: 82*; M3R Ca counter: 84*

Results for Cc1ccc(OCC(=O)O/N=C(\N)Cc2ccc([N+](=O)[O-])cc2)cc1C ?
RGS4 pot: -11*; RGS4 inh: inactive; MrgX1 ag: inactive; MrgX1 PAM: inactive; PHOSPHO1 block: 3; MrgX1 antagonist: inactive; RGS4 activ val: 0; M3R Ca counter: 0

How did Cc1ccc(-c2nnc(N3CCN(c4ccccn4)CC3)c3ccccc23)cc1 do in these assays?
RGS4 pot: -7.7*; RGS4 inh: inactive; MrgX1 ag: inactive; MrgX1 PAM: inactive; PHOSPHO1 block: -21; MrgX1 antagonist: inactive; RGS4 activ val: 94*; M3R Ca counter: 91*

Results for CC(=O)c1c(C)[nH]c(C(=O)Nc2nc(-c3ccc(Cl)cc3)cs2)c1C ?
RGS4 pot: -8.2*; RGS4 inh: inactive; MrgX1 ag: inactive; MrgX1 PAM: inactive; PHOSPHO1 block: 11; MrgX1 antagonist: inactive; RGS4 activ val: 94*; M3R Ca counter: 92*

Screens (PubChem BioAssay)
